# Measurements taken from paper PMC4017091 (Bioorganic & medicinal chemistry, 2013).
# Entries after “also recorded” stand apart in the source; their conditions may differ.
# Columns and labels:
# [1] = biological target: T1, COX-2 (human recombinant) (Homo sapiens, UniProt P35354); assay: COX-2 inhibition screening assay; type: biochemical; conditions: 50 μM compound; 2 mM arachidonic acid substrate
# T1 sequence (P35354 18-604): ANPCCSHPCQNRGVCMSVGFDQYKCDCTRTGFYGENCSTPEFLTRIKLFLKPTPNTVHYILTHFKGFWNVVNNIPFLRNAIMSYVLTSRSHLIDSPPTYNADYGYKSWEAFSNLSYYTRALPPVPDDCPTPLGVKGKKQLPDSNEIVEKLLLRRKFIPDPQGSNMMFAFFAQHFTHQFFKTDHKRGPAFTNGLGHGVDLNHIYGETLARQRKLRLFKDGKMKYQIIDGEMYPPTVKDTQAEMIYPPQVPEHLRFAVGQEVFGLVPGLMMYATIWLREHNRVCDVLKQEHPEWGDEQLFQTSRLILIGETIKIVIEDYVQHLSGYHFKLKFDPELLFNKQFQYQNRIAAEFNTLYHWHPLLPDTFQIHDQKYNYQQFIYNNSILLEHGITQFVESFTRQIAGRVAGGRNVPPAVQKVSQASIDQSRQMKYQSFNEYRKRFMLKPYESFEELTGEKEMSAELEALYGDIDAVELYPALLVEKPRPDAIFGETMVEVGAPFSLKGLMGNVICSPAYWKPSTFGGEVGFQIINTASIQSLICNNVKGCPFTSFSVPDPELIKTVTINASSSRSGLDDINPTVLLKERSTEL
# Method in brief: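 Human recombinant COX-2 was diluted 1:1000 in 0.1 M Tris pH 8.0 with hematin. It was pre-incubated 5 min at room temperature with test compound from a 1.1 mM DMSO solution, or DMSO for the positive control. Freshly made TMPD and then arachidonic acid were added, with no arachidonic acid in negative controls. After 5 more min at room temperature, TMPD oxidation was read at 550 nm. Triplicate; mean with SD.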
# human 5-LOX [2] = biological target: T2, human 5-LOX (Homo sapiens, UniProt P09917); assay: Human 5-LOX inhibition screening UV assay; type: biochemical; conditions: 50 μM compound; 100 μM linoleic acid substrate; 10 min pre-incubation
# T2 sequence (P09917 1-674): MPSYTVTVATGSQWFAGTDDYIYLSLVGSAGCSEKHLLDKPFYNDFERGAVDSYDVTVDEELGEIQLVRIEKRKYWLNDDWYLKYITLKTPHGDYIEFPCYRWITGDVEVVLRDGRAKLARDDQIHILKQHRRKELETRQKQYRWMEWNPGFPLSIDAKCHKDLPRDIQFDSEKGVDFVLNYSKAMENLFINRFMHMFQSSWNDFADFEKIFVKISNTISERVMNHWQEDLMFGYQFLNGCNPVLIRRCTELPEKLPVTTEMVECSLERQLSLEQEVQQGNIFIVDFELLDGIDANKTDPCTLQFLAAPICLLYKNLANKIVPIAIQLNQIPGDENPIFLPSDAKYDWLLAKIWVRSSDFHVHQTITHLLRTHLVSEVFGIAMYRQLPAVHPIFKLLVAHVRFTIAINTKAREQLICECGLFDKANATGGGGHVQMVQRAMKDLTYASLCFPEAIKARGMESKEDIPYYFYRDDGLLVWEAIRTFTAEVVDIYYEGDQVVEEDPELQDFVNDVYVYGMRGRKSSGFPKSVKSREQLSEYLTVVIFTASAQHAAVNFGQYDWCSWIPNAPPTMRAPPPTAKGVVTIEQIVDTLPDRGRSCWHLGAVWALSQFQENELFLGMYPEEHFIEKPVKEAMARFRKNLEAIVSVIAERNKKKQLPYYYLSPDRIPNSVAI
# Method in brief: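 Human 5-LOX was diluted 1:4000 in 50 mM Tris pH 7.5 with 2 mM EDTA and 2 mM CaCl2, plus ATP (2 mM stock). It was pre-incubated 10 min at room temperature with test compound diluted from DMSO stock, or a DMSO-only control. Linoleic acid (20 mM ethanolic stock) was added, and HPOD conjugated diene formation was followed at 234 nm over 20 min. Residual activity was taken relative to the control. Three independent experiments; mean with SD.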
# h-5-LOX = biological target: T3, h-5-LOX (Homo sapiens, UniProt P09917); assay: h-5-LOX activity with arachidonic acid as substrate; type: biochemical; conditions: 50 μM compound; 100 μM arachidonic acid
# T3 sequence (P09917 1-674): T2 sequence (P09917 1-674)
# human 5-LOX [3] = biological target: T2, human 5-LOX; assay: Michaelis-Menten enzyme kinetics of human 5-LOX versus ATP or linoleic acid; type: biochemical; conditions: for type of modulation versus linoleic acid: varied linoleic acid
# potato 5-lipoxygenase = conditions: cited from earlier work
# [4] = tested on: soybean lipoxygenase-1 (SLO-1); conditions: cited from earlier work
# [5] = linoleic acid conversion, non-essential activation model
structure (smiles),measurement,setting,value
CCCCCc1cccc(O)c1C(=O)O [Compound 16],effect on COX-2 activity (in words),[1],little inhibition
same,effect on h-5-LOX activity (in words),human 5-LOX [2],little inhibition
"CCCCCCCCCOc1ccc(COc2cccc(O)c2C(=O)[O-])cc1.[K+] [Compound 23c, Potassium 2-hydroxy-6-((4-(nonyloxy)benzyl)oxy)benzoate]",effect on h-5-LOX activity (in words),human 5-LOX [2],no or little inhibition
"CCCCCCCCCCCCCCCc1cccc(O)c1C(=O)O [Compound 14, Anacardic acid, reference compound]",effect on COX-2 activity (in words),[1],little inhibition
same,effect on h-5-LOX activity (in words),human 5-LOX [2],little inhibition
CCCCCCCCCCCCCCCc1cc(O)cc(O)c1C(=O)O [Compound 17],effect on h-5-LOX activity (in words),human 5-LOX [2],slight improvement in the inhibitory potency
"CCCCCCCOc1ccc(COc2cccc(O)c2C(=O)[O-])cc1.[K+] [Compound 23b, Potassium 2-((4-(heptyloxy)benzyl)oxy)-6-hydroxybenzoate]",effect on h-5-LOX activity (in words),human 5-LOX [2],no or little inhibition
CCCCCCCCCCc1cccc(O)c1C(=O)O [Compound 15],effect on COX-2 activity (in words),[1],little inhibition
same,effect on h-5-LOX activity (in words),human 5-LOX [2],little inhibition
"CCCCCOc1ccc(COc2cccc(O)c2C(=O)[O-])cc1.[K+] [Compound 23a, potassium 2-hydroxy-6-((4-(pentyloxy)benzyl)oxy)benzoate]",modulation of h-5-LOX activity toward arachidonic acid,h-5-LOX,no modulation; also recorded: no effect
same,α (change in the affinity of substrate binding),human 5-LOX [3]; [5],0.0438
same,β (change in the catalytic constant),human 5-LOX [3]; [5],1.76
same,type of modulation versus ATP,"human 5-LOX [3]; varied ATP, 100 μM linoleic acid",non-competitive activation
same,type of modulation versus linoleic acid,human 5-LOX [3]; 100 μM ATP,non-essential mixed type activation
same,activation of linoleic acid conversion versus compound concentration,"human 5-LOX [3]; various concentrations of compound, linoleic acid substrate",concentration dependent activation
same,Vmax^app,"human 5-LOX [3]; versus ATP, 12.5 μM 23a, 100 μM linoleic acid",0.3861 ± 0.0073 µM/s
same,Vmax^app,"human 5-LOX [3]; versus ATP, 25 μM 23a, 100 μM linoleic acid",0.5236 ± 0.0137 µM/s
same,Vmax^app,"human 5-LOX [3]; versus linoleic acid, 12.5 μM 23a, 100 μM ATP",2.39 ± 0.07 µM/s
same,Vmax^app,"human 5-LOX [3]; versus linoleic acid, 25 μM 23a, 100 μM ATP",2.70 ± 0.05 µM/s
same,effect on h-5-LOX activity (in words),human 5-LOX [2],strong activation
CCCCCCCCCCCCCCOc1cccc(O)c1C(=O)O [Compound 21],effect on potato 5-LOX,potato 5-lipoxygenase,strong activation; also recorded: allosteric activator
same,effect on h-5-LOX activity (in words),human 5-LOX [2],neither inhibition nor activation
CCCCCCCc1ccc(CCc2cc(O)cc(O)c2C(=O)O)cc1 [Compound 19],effect on soybean lipoxygenase-1 (SLO-1),[4],allosteric inhibitor
"Oc1ccccc1-c1nc2ccccc2o1 [Compound 25, 2-(benzo[d]oxazol-2-yl)phenol]",effect on h-5-LOX activity (in words),human 5-LOX [2],did not inhibit; also recorded: no inhibition
CCCCC/C=C\C/C=C\CCCCCCCC(=O)O [linoleic acid],Km,"human 5-LOX [3]; read-out: Km of the substrate for h-5-LOX, no modulator",600 µM
"CC(C)CCCC(C)CCOc1ccc(COc2cccc(O)c2C(=O)[O-])cc1.[K+] (stereo not drawn) [Compound 23d, Potassium 2-((4-((3,7-dimethyloctyl)oxy)benzyl)oxy)-6-hydroxybenzoate]",modulation of h-5-LOX activity toward arachidonic acid,h-5-LOX,no modulation; also recorded: no effect
same,Ki′ (dissociation constant of inhibitor to enzyme-substrate complex),"human 5-LOX [3]; linoleic acid conversion, mixed type inhibition model",140 µM
same,type of modulation versus linoleic acid,human 5-LOX [3]; 100 μM ATP,mixed-type inhibition
same,Vmax^app,"human 5-LOX [3]; versus linoleic acid, 25 μM 23d",1.84 ± 0.25 µM/s
same,Vmax^app,"human 5-LOX [3]; versus linoleic acid, 50 μM 23d",1.47 ± 0.16 µM/s
